Results published in PMC4301737 (Journal of molecular biology, 2009).
Read-outs that look alike come from different tables or passages of the source.

Experiments:
BpeGReg [1] = test: Enzymatic diguanylate cyclase assay; format: biochemical, Bordetella pertussis
BpeGReg [2] = test: Ligand binding kinetics and affinity of BpeGReg; parameters: species or system Bordetella pertussis; conditions: 25°C, 100 mM NaPi, pH 7.5
Summary of the method: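 His-tagged protein purified by Co2+-affinity, used at 2–5 µM. O2 kon by flash photolysis at 436 or 414 nm with 64–1024 µM O2. O2 koff by stopped-flow at 436 nm, oxy protein mixed with 1 mM dithionite. CO kon by photolysis at 419 nm with 30–480 µM CO. CO koff: 3.5 µM CO-bound protein (20 µM CO) displaced by 500 µM NO at 423 nm. NO kon by photolysis at 435 nm with 15–60 µM NO. Rates taken from linear kobs-versus-ligand plots over ≥4 concentrations.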

[3] = biological target: sperm-whale myoglobin (SWMb); conditions: ref Springer et al.[23], cited from earlier work
HemAT-Bs = conditions: ref Zhang et al.[22], cited from earlier work

For `Nc1nc2c(ncn2[C@@H]2O[C@@H]3COP(=O)(O)O[C@H]4[C@@H](O)[C@H](n5cnc6c(=O)[nH]c(N)nc65)O[C@@H]4COP(=O)(O)O[C@H]3[C@H]2O)c(=O)[nH]1` [c-di-GMP, bis-(3’–5’)-cyclic diguanosine monophosphate], the “effect on BpeGReg-catalyzed reaction” value (BpeGReg [1]; 20 µM c-di-GMP added at start, 1 µM oxy-BpeGReg, 500 µM GTP) was “strongly inhibited”.

In the case of `O=O` [O2, oxygen], the O2 koff (BpeGReg [2]) is reported as 4.5 s⁻¹, the Kd (BpeGReg [2]; read-out: O2 Kd) is reported as 640 nM and the “drop in activity in the absence of O2” value (BpeGReg [1]; 5 µM BpeGReg in air (Fe(II)O2) vs anaerobic (Fe(II)), 500 µM GTP, PDE-coupled) is reported as 13 fold. The “rate of O2-bound BpeGReg relative to unliganded ferrous form” value (BpeGReg [1]; PDE-coupled assay) was 10 times, the “initial rate of c-di-GMP production by O2-bound BpeGReg” value (BpeGReg [1]; PDE-coupled assay, 500 µM GTP) was 2.5 min⁻¹ and the “c-di-GMP production by liganded state of BpeGReg” value (BpeGReg [1]; compared to the unliganded, CO- and NO-bound forms, HPLC-MS and TLC) was “highest amount of c-di-GMP per mole of protein”. The Kd ([3]; read-out: O2 Kd) was 880 nM and the O2 koff [3] was 15 s⁻¹.

For `[C-]#[O+]` [CO, carbon-monoxide], the Kd (HemAT-Bs; read-out: CO Kd) is listed as 200 nM, the CO koff (HemAT-Bs) is listed as 0.067 s⁻¹ and the CO koff (BpeGReg [2]) is listed as 0.056 s⁻¹. For the same compound, the Kd ([3]; read-out: CO Kd) was 37 nM and the CO koff [3] was 0.019 s⁻¹.
